Assay results as given in ChEMBL document CHEMBL1156933, “Studies of benzothiophene template as potent factor IXa (FIXa) inhibitors in thrombosis” (J Med Chem, 2010).
pKi: −log10 of the molar value.

Experiments:
[1] = molecular target: Coagulation factor IX (Homo sapiens, UniProt P00740); assay: Inhibition of human recombinant factor 9a by amidolytic assay
[2] = molecular target: Coagulation factor X (Homo sapiens, UniProt P00742); assay: Inhibition of factor 10 by amidolytic assay
How it was run: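 Done by a previously published literature method. IC50 values are the mean of at least three experiments, with variation among results under 10%.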

Coagulation factor IX, sequence (P00740 47-191 limits assumed): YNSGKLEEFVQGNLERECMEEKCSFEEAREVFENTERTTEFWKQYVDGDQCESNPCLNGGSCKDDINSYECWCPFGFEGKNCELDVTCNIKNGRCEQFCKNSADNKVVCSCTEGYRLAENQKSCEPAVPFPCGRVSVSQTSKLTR
Coagulation factor IX, sequence (P00740 227-461 limits assumed): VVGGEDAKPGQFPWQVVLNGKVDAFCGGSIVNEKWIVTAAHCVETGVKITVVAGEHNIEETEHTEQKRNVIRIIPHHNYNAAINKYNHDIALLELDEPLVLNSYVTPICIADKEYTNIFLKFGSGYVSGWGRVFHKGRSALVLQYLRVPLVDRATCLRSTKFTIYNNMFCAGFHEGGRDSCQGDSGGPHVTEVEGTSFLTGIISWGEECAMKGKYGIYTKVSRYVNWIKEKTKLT
Coagulation factor X, sequence (P00742 41-179 limits assumed): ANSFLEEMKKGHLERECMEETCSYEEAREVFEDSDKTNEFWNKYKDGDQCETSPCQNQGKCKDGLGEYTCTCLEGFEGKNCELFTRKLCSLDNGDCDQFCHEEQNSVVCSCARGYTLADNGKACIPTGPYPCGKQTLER
Coagulation factor X, sequence (P00742 235-488 limits assumed): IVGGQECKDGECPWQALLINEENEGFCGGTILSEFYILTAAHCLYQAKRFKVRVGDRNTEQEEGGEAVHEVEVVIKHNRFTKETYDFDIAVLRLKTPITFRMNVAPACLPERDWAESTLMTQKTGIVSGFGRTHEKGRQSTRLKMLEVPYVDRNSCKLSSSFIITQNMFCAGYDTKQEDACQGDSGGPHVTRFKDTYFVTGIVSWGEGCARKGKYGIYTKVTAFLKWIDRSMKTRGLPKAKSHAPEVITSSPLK

| SMILES | pKi [1] | pKi [2] |
| --- | --- | --- |
| N=C(N)c1cc2cc(-c3ccccc3)ccc2s1 | 5.10 | – |
| N=C(N)c1cc2c(-c3ccccc3)cccc2s1 | 5.80 | – |
| COC(=O)CC(Oc1ccc2cc(C(=N)N)sc2c1)c1ccc(Cl)cc1 (stereo unspecified) | 7.55 | 7.48 |
| N=C(N)c1cc2ccc(OCc3cccnc3)cc2s1 | 5.98 | 5.47 |
| CC(Oc1ccc2cc(C(=N)N)sc2c1)c1ccc(F)cc1 (stereo unspecified) | 4.95 | – |
| CCOC(=O)COc1ccc2cc(C(=N)N)sc2c1 | 5.42 | 6.22 |
| COc1ccc(-c2ccc3cc(C(=N)N)sc3c2)cc1OC | 4.62 | – |
| COC(=O)c1ccc(COc2ccc3cc(C(=N)N)sc3c2)cc1 | 4.95 | – |
| N=C(N)c1cc2c(I)cccc2s1 | 6.02 | 4.66 |
| CCOC(=O)COc1cccc2sc(C(=N)N)cc12 | 4.92 | – |
| Cc1ccc(COc2ccc3cc(C(=N)N)sc3c2)cc1 | 6.05 | 5.10 |
| N=C(N)c1cc2c(OCc3nc4ccccc4s3)cccc2s1 | 6.10 | 5.59 |

Further compounds by rising pKi [1], results first:

| pKi [1] | pKi [2] | SMILES |
| --- | --- | --- |
| 4.57 | – | COc1ccccc1COc1ccc2cc(C(=N)N)sc2c1 |
| 4.67 | – | N=C(N)c1cc2ccc(OCCc3ccccc3)cc2s1 |
| 5.14 | – | N=C(N)c1cc2ccc(OCc3ccccc3Cl)cc2s1 |
| 5.23 | 4.92 | COc1ccc(-c2ccc3sc(C(=N)N)cc3c2)cc1OC |
| 5.82 | 5.22 | N=C(N)c1cc2c(OCc3ccccc3)cccc2s1 |
| 6.35 | 5.24 | N=C(N)c1cc2ccc(OCc3ccc(F)c(F)c3)cc2s1 |
| 6.35 | 5.54 | N=C(N)c1cc2ccc(OCc3ccc(Cl)cc3)cc2s1 |
| 6.46 | 5.94 | N=C(N)c1cc2ccc(OCc3cccs3)cc2s1 |
